From ChEMBL document CHEMBL2086296, “Synthesis of novel quinoline-2-one based chalcones of potential anti-tumor activity” (Eur J Med Chem, 2012)

Tests used:
NCI-H23 = test: Cytotoxicity against human NCI-H23 cells after 24 hrs by SRB assay; assay type: cell-based; conditions: nci-h23, 24 h
Outline: (§1)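 NCI 60-cell screen. Cells grown in RPMI 1640 with 5% FBS and 2 mM L-glutamine, seeded at 5,000–40,000 cells/well, preincubated 24 h at 37 °C in 5% CO2. Drug stock in DMSO, diluted in medium with gentamicin; five final concentrations, 100, 10, 1.0, 0.1 and […]. Time-zero plates were TCA-fixed. Protein read by SRB staining; GI50, TGI and LC50 taken relative to time-zero.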

SK-MEL-28 [1] = test: (§2) Cytotoxicity against human SK-MEL-28 cells after 24 hrs by SRB assay; assay type: cell-based; conditions: sk-mel-28, 24 h; outline: as §1
SF-295 [2] = test: (§3) Cytotoxicity against human SF295 cells after 24 hrs by SRB assay; assay type: functional; conditions: SF-295, 24 h
Outline: (§4)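 NCI 60-line screen. Cells in RPMI 1640 with 5% FBS and 2 mM L-glutamine, seeded at 5,000–40,000 cells/well by doubling time, then incubated 24 h at 37 °C, 5% CO2 before dosing. Time-zero plates fixed with TCA at drug addition. DMSO stocks diluted in medium with gentamicin to five concentrations, […]. Protein read by SRB staining. GI50, TGI and LC50 derived relative to control and time-zero.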

COLO 205 [3] = test: (§5) Cytotoxicity against human COLO205 cells after 24 hrs by SRB assay; assay type: cell-based; conditions: colo 205, 24 h; outline: as §1
SN12C [4] = test: (§6) Cytotoxicity against human SN12C cells after 24 hrs by SRB assay; assay type: functional; outline: as §4
HOP-92 [5] = test: (§7) Cytotoxicity against human HOP92 cells after 24 hrs by SRB assay; assay type: functional; conditions: HOP-92, 24 h; outline: as §4
COLO 205 [6] = test: as §5; assay type: functional; conditions: COLO 205, 24 h; outline: as §4
UACC-62 = test: Cytotoxicity against human UACC62 cells after 24 hrs by SRB assay; assay type: cell-based; conditions: uacc-62, 24 h
Outline: (§8)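 NCI 60-cell-line screen: cells grown in RPMI 1640 with 5% FBS and 2 mM L-glutamine, seeded at 5,000–40,000 cells/well by doubling time, and preincubated 24 h at 37 °C in 5% CO2. Time-zero plates were TCA-fixed. DMSO stocks were diluted in medium with gentamicin to five concentrations (100, 10, 1.0, 0.1, […]). Protein was read by SRB, and GI50, TGI and LC50 were derived against time-zero.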

ACHN = test: Cytotoxicity against human ACHN cells after 24 hrs by SRB assay; assay type: functional; outline: as §4
BT-549 = test: Cytotoxicity against human BT549 cells after 24 hrs by SRB assay; assay type: functional; conditions: BT-549, 24 h; outline: as §4
A549 = test: Cytotoxicity against human A549 cells after 24 hrs by SRB assay; assay type: cell-based; conditions: a549, 24 h; outline: as §1
SW-620 = test: Cytotoxicity against human SW620 cells after 24 hrs by SRB assay; assay type: cell-based; conditions: sw-620, 24 h; outline: as §8
NCI-H460 = test: Cytotoxicity against human NCI-H460 cells after 24 hrs by SRB assay; assay type: cell-based; conditions: nci-h460, 24 h; outline: as §1
SK-OV-3 = test: Cytotoxicity against human SKOV3 cells after 24 hrs by SRB assay; assay type: functional; conditions: SK-OV-3, 24 h; outline: as §4
SNB-19 = test: Cytotoxicity against human SNB19 cells after 24 hrs by SRB assay; assay type: functional; conditions: SNB-19, 24 h
Outline: (§9)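 NCI 60-cell screen. Cells are grown in RPMI 1640 with 5% FBS and 2 mM L-glutamine and seeded at 5,000–40,000 cells/well according to doubling time. They are preincubated 24 h at 37 °C in 5% CO2, and Tz plates are TCA-fixed at drug addition. Drug stock is in DMSO, diluted in medium with gentamicin, and tested at five concentrations (100, 10, 1.0, 0.1, […]). Protein is read by SRB staining. GI50, TGI and LC50 are derived relative to time-zero and control wells.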

HL-60 = test: Cytotoxicity against human HL60 cells after 24 hrs by SRB assay; assay type: functional; conditions: HL-60, 24 h; outline: as §4
SF-295 [7] = test: as §3; assay type: cell-based; conditions: sf-295, 24 h; outline: as §1
SN12C [8] = test: as §6; assay type: cell-based; outline: as §8
MCF7 = test: Cytotoxicity against human MCF7 cells after 24 hrs by SRB assay; assay type: cell-based; conditions: mcf7, 24 h; outline: as §1
NCI/ADR-RES = test: Cytotoxicity against human NCI/ADR-RES cells after 24 hrs by SRB assay; assay type: cell-based; outline: as §1
HOP-62 = test: Cytotoxicity against human HOP62 cells after 24 hrs by SRB assay; assay type: cell-based; conditions: hop-62, 24 h; outline: as §1
SK-MEL-28 [9] = test: as §2; assay type: functional; conditions: SK-MEL-28, 24 h; outline: as §4
NCI-H522 = test: Cytotoxicity against human NCI-H522 cells after 24 hrs by SRB assay; assay type: cell-based; conditions: nci-h522, 24 h; outline: as §1
SR = test: Cytotoxicity against human SR cells after 24 hrs by SRB assay; assay type: functional; outline: as §9
MDA-MB-231 = test: Cytotoxicity against human MDA-MB-231 cells after 24 hrs by SRB assay; assay type: functional; conditions: MDA-MB-231, 24 h; outline: as §4
HOP-92 [10] = test: as §7; assay type: cell-based; conditions: hop-92, 24 h; outline: as §1
TK-10 = test: Cytotoxicity against human TK10 cells after 24 hrs by SRB assay; assay type: functional; conditions: TK-10, 24 h; outline: as §9
SF-268 = test: Cytotoxicity against human SF268 cells after 24 hrs by SRB assay; assay type: cell-based; conditions: sf-268, 24 h; outline: as §1
HCT-15 = test: Cytotoxicity against human HCT15 cells after 24 hrs by SRB assay; assay type: functional; conditions: HCT-15, 24 h; outline: as §4
MDA-MB-468 = test: Cytotoxicity against human MDA-MB-468 cells after 24 hrs by SRB assay; assay type: cell-based; conditions: mda-mb-468, 24 h; outline: as §1

O=C(/C=C/c1cc2ccccc2[nH]c1=O)/C=C/c1cc2ccccc2[nH]c1=O
LC50 (NCI-H23): > 100 µM | LC50 (SK-MEL-28 [1]): > 100 µM | GI50 (SF-295 [2]): 2.64 µM | LC50 (COLO 205 [3]): > 100 µM | GI50 (SN12C [4]): 2.66 µM | TGI (SN12C [4]): > 100 µM | GI50 (HOP-92 [5]): > 100 µM | TGI (HOP-92 [5]): > 100 µM | GI50 (COLO 205 [6]): 2.89 µM | TGI (COLO 205 [6]): > 100 µM | LC50 (UACC-62): > 100 µM | GI50 (ACHN): 2.49 µM | TGI (ACHN): > 100 µM | GI50 (BT-549): 1.9 µM | TGI (BT-549): 6.15 µM | LC50 (A549): > 100 µM | LC50 (SW-620): > 100 µM | LC50 (NCI-H460): > 100 µM | GI50 (SK-OV-3): 18.1 µM | TGI (SK-OV-3): > 100 µM | GI50 (SNB-19): 5.12 µM | TGI (SNB-19): > 100 µM | GI50 (HL-60): 3.38 µM | TGI (HL-60): > 100 µM | LC50 (SF-295 [7]): > 100 µM | LC50 (SN12C [8]): > 100 µM | LC50 (MCF7): > 100 µM | LC50 (NCI/ADR-RES): > 100 µM | LC50 (HOP-62): > 100 µM | GI50 (SK-MEL-28 [9]): 4.96 µM | TGI (SK-MEL-28 [9]): > 100 µM | LC50 (NCI-H522): > 100 µM | GI50 (SR): 1.14 µM | TGI (SR): > 100 µM | GI50 (MDA-MB-231): 3.49 µM | TGI (MDA-MB-231): > 100 µM | LC50 (HOP-92 [10]): > 100 µM | GI50 (TK-10): 4.6 µM | TGI (TK-10): > 100 µM | LC50 (SF-268): > 100 µM | GI50 (HCT-15): 2.02 µM | TGI (HCT-15): > 100 µM | LC50 (MDA-MB-468): > 100 µM
